The values that follow come from ChEMBL document CHEMBL3525912, “Sulfation of 4-hydroxy toremifene: individual variability, isoform specificity, and contribution to toremifene pharmacogenomics” (Drug Metab Dispos, 2012).

Data set [1] can be described thus: Drug level in human liver cytosol assessed as SULT1A1 3'UTR ACG/GTA copy number-3-mediated compound formation treated with 4-OH-toremifene by HPLC analysis. The data set is classed as ADME, tissue-based. The method in brief:
(§1)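 Liver cytosols from individual donors (100 µg protein) with 100 µM 4-OH-TOR, 20 µM [35S]PAPS, 50 mM potassium phosphate pH 6.2, 15 min at 37 °C. Sulfate measured by C18 radio-HPLC. SULT1A1 copy number by TaqMan qPCR against RNaseP, quadruplicate samples. Genotype–activity relation analysed by ANOVA. Triplicate incubations.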

The nature of data set [2]: Drug level in human liver cytosol assessed as SULT1A1 copy number-1-mediated compound formation treated with 4-OH-TOR by HPLC analysis. The data set is classed as ADME, tissue-based. The method in brief: as §1
Data set [3] in a line: Drug level in human liver cytosol assessed as SULT1A1 3'UTR ACG/ACG copy number-3-mediated compound formation treated with 4-OH-toremifene by HPLC analysis. The data set is classed as ADME, tissue-based. Summed up:
as §1

Data set [4] is described as follows: Drug level in human liver cytosol assessed as SULT1A1 3'UTR GTA/GTA copy number-2-mediated compound formation treated with 4-OH-toremifene by HPLC analysis. The data set is classed as ADME, tissue-based. The method in brief:
as §1

The nature of data set [5]: Drug level in human liver cytosol assessed as SULT1A1 copy number-2--mediated compound formation treated with 4-OH-TOR by HPLC analysis. Type of data set: ADME, tissue-based. The method in brief: as §1
The nature of data set [6]: Drug level in human liver cytosol assessed as SULT1A1 copy number-3--mediated compound formation treated with 4-OH-TOR by HPLC analysis. Type of data set: ADME, tissue-based. The method in brief:
as §1

A short description of data set [7]: Retention time of the compound. The data set is classed as physicochemical. Summed up: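 Symmetry C18 column (4.6 × 150 mm) run at 1.0 mL/min. Gradient: 2 mM TBAHS with 30% acetonitrile for 35 min, 45% acetonitrile for 15 min, then 30% for 20 min. 100 µl injection, flow scintillation detection.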
A short description of data set [8]: Drug level in human liver cytosol assessed as SULT1A1 3'UTR ACG/ACG copy number-2-mediated compound formation treated with 4-OH-toremifene by HPLC analysis. Type of data set: ADME, tissue-based. The method in brief:
as §1

The nature of data set [9]: Drug level in human liver cytosol assessed as SULT1A1 3'UTR ACG/GTA copy number-2-mediated compound formation treated with 4-OH-toremifene by HPLC analysis. The data set is classed as ADME, tissue-based. The method in brief: as §1
Data set [10] can be described thus: Drug level in human liver cytosol assessed as SULT1A1*1/2 single nucleotide polymorphism-mediated compound formation treated with 4-OH-TOR by HPLC analysis. The data set is classed as ADME, tissue-based. Summed up:
as §1

Data set [11] deals with Liver cytosol. As to the kind of experiment: Drug metabolism in human liver cytosol assessed as 4-(4-chloro-1-(4-(2-(dimethylamino)ethoxy)phenyl)-2-phenylbut-1-enyl)phenyl hydrogen sulfate formation after 15 mins by Michaelis-Menten equation in presence of 20 uM PAPS. Type of data set: ADME. Conditions: 0.25 h, read-out: Km(app). Summed up: (§2)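 Human liver cytosol (protein by Bradford) incubated with 4-OH-TOR (0.1–30 µM for kinetics), 20 µM [35S]PAPS, 50 mM potassium phosphate pH 6.2, final DMSO <0.1%, 15 min at 37 °C. Stopped with acetonitrile:acetic acid (96:4). Sulfate measured by radio-HPLC, background taken from a substrate-free vehicle control. Triplicate incubations.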

The nature of data set [12]: Drug metabolism in human liver cytosol assessed as SULT1A1 copy number-1-mediated 4-(4-chloro-1-(4-(2-(dimethylamino)ethoxy)phenyl)-2-phenylbut-1-enyl)phenyl hydrogen sulfate formation by HPLC analysis. The data set is classed as ADME, tissue-based. The method in brief: as §1
The nature of data set [13]: Drug metabolism in human liver cytosol assessed as SULT1A1 copy number-3-mediated 4-(4-chloro-1-(4-(2-(dimethylamino)ethoxy)phenyl)-2-phenylbut-1-enyl)phenyl hydrogen sulfate formation by HPLC analysis. Type of data set: ADME, tissue-based. The method in brief:
as §1

Data set [14] can be described thus: Drug metabolism in human liver cytosol assessed as SULT1A1 copy number-2-mediated 4-(4-chloro-1-(4-(2-(dimethylamino)ethoxy)phenyl)-2-phenylbut-1-enyl)phenyl hydrogen sulfate formation by HPLC analysis. Type of data set: ADME, tissue-based. Summed up: as §1
The nature of data set [15]: Drug metabolism in human liver cytosol assessed as SULT1A1*1/2 single nucleotide polymorphism-mediated 4-(4-chloro-1-(4-(2-(dimethylamino)ethoxy)phenyl)-2-phenylbut-1-enyl)phenyl hydrogen sulfate formation by HPLC analysis. Type of data set: ADME, tissue-based. Summed up:
as §1

Data set [16] can be described thus: Drug metabolism in human liver cytosol assessed as SULT1A1 3'UTR ACG/GTA copy number-2-mediated 4-(4-chloro-1-(4-(2-(dimethylamino)ethoxy)phenyl)-2-phenylbut-1-enyl)phenyl hydrogen sulfate formation by HPLC analysis. The data set is classed as ADME, tissue-based. Summed up:
as §1

The test system of data set [17] is Liver cytosol. As to the kind of experiment: Drug metabolism in human liver cytosol assessed as 4-(4-chloro-1-(4-(2-(dimethylamino)ethoxy)phenyl)-2-phenylbut-1-enyl)phenyl hydrogen sulfate formation measured per mg of protein after 15 mins by Michaelis-Menten equation in presence of 20 uM PAPS. The data set is classed as ADME. Particulars: 0.25 h. The method in brief:
as §2

The nature of data set [18]: Drug metabolism in human liver cytosol assessed as SULT1A1 3'UTR ACG/GTA copy number-3-mediated 4-(4-chloro-1-(4-(2-(dimethylamino)ethoxy)phenyl)-2-phenylbut-1-enyl)phenyl hydrogen sulfate formation by HPLC analysis. Type of data set: ADME, tissue-based. The method in brief: as §1
Data set [19] deals with Liver cytosol. As to the kind of experiment: Drug metabolism in human liver cytosol assessed as 4-(4-chloro-1-(4-(2-(dimethylamino)ethoxy)phenyl)-2-phenylbut-1-enyl)phenyl hydrogen sulfate formation after 15 mins by HPLC analysis in presence of 20 uM PAPS and 0.1 to 10 uM SULT1A1 inhibitor DCNP. Type of data set: ADME. Particulars: 0.25 h. Summed up:
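Pooled human liver cytosol sulfating 4-OH-TOR with 20 µM PAPS, pH 6.2, plus 0.1–10 µM (final) ethanol-dissolved inhibitor. After 15 min the reaction was stopped with acetonitrile:acetic acid (96:4) and sulfate quantified by radio-HPLC. IC50 calculated. Three separate determinations.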

Data set [20] can be described thus: Drug metabolism in human liver cytosol assessed as SULT1A1 3'UTR GTA/GTA copy number-2-mediated 4-(4-chloro-1-(4-(2-(dimethylamino)ethoxy)phenyl)-2-phenylbut-1-enyl)phenyl hydrogen sulfate formation by HPLC analysis. Type of data set: ADME, tissue-based. Summed up:
as §1

A short description of data set [21]: Drug metabolism in human liver cytosol assessed as SULT1A1 3'UTR ACG/ACG copy number-2 -mediated 4-(4-chloro-1-(4-(2-(dimethylamino)ethoxy)phenyl)-2-phenylbut-1-enyl)phenyl hydrogen sulfate formation by HPLC analysis. The data set is classed as ADME, tissue-based. The method in brief: as §1
Data set [22] deals with Liver cytosol. Briefly: Drug metabolism in human liver cytosol assessed as 4-(4-chloro-1-(4-(2-(dimethylamino)ethoxy)phenyl)-2-phenylbut-1-enyl)phenyl hydrogen sulfate formation measured per mg of protein treated with 0.1 to 30 after 15 mins by HPLC analysis. Conditions: 0.25 h. The data set is classed as ADME, tissue-based. The method in brief: as §2
Data set [23] is described as follows: Drug metabolism in human liver cytosol assessed as SULT1A1 3'UTR ACG/ACG copy number-3-mediated 4-(4-chloro-1-(4-(2-(dimethylamino)ethoxy)phenyl)-2-phenylbut-1-enyl)phenyl hydrogen sulfate formation by HPLC analysis. The data set is classed as ADME, tissue-based. Summed up: as §1

As to `CN(C)CCOc1ccc(/C(=C(/CCCl)c2ccccc2)c2ccc(OS(=O)(=O)O)cc2)cc1`, the Drug metabolism entry in data set [1], in data set [2], in data set [3], in data set [4], in data set [5] and in data set [6] was “metabolite_detected” in each case. Further, the Drug metabolism entry in data set [8], in data set [9] and in data set [10] was “metabolite_detected” throughout. The compound also registered a Retention_time in data set [7] of 12.1 min.
The Km is the concentration of substrate that gives half-maximal velocity. Broadly, the Vmax is the rate approached at saturating substrate. With `CN(C)CCOc1ccc(/C(=C(/CCCl)c2ccccc2)c2ccc(O)cc2)cc1` [4-HYDROXYTORMIFENE], in the data set on Liver cytosol [11], the Michaelis-Menten constant (Km) was 3.5 µM. The Drug metabolism result in data set [12], in data set [13], in [14], in data set [15], in [16] and in data set [18] was “metabolite_detected” throughout. Besides, the Drug metabolism entry in the data set on Liver cytosol [19] was “metabolite_not_detected”; in data set [20] it was “metabolite_detected”; in data set [21] it was “metabolite_detected”; with Liver cytosol [22], 0.0003 nmol/min; in data set [23], “metabolite_detected”. The Vmax with Liver cytosol [17] stood at 1.4 nmol/min/mg. The same compound displayed a Retention_time in [7] of 45.2 min.
